Compound activity: PubChem BioAssay, several laboratories
MC4R antagonist – blocks human MC4R cAMP signaling; actives 0.48% (n = 360,000); P32245; MC4R-expressing cells, MTII-stimulated cAMP, LANCE TR-FRET; inhibition, % at 6.5 µM;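 active = inhibition above its plate's cutoff, the mean of tested wells on that plate plus 3 SD, cut at about 29% in these data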
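System: U2OS cells stably expressing human melanocortin 4 receptor (MC4R). Reagent: Melanotan II challenge after compound preincubation. Doses: 6.5 µM. Times: 30-min compound, 1-h challenge, 1-h detection, room temperature. Measured by: TR-FRET with Eu-cAMP and labeled anti-cAMP, 671 nm. Replicates: singlicate.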
EBI2 block – antagonists of human EBI2 receptor. EBI2 beta-arrestin recruitment, luminescence, 7a,25-OHC stimulated. inhibition, % at 5 µM. actives 0.81% (n = 360,000); in the data active = inhibition above about 38%;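 note: enzyme fragment complementation signal reports receptor beta-arrestin coupling in cells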
MC4R ag barr – human MC4R agonism via beta-arrestin | activation, % at 8.9 µM | U2OS MC4R beta-arrestin complementation, luminescence; percent of melanotan II response, DMSO zero | actives 0.98% (n = 360,000) | P32245;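 active = activation above a per-plate cutoff, the mean activation of sample wells on that plate plus 3 SD, cut at about 8% in these data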
m5-HT2A agonist – agonists of mouse serotonin 5-HT2A receptor (HTR2A). P35363. CHO-K1 mHTR2A beta-arrestin complementation, luminescence; percent of 30 µM serotonin response. activation, % at 7.6 µM. actives 0.66% (n = 360,000);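 active = activation above a run cutoff, the mean activation of all tested compounds plus 3 SD, cut at about 14% in these data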
Target sequence (P35363 whole entry, looked up): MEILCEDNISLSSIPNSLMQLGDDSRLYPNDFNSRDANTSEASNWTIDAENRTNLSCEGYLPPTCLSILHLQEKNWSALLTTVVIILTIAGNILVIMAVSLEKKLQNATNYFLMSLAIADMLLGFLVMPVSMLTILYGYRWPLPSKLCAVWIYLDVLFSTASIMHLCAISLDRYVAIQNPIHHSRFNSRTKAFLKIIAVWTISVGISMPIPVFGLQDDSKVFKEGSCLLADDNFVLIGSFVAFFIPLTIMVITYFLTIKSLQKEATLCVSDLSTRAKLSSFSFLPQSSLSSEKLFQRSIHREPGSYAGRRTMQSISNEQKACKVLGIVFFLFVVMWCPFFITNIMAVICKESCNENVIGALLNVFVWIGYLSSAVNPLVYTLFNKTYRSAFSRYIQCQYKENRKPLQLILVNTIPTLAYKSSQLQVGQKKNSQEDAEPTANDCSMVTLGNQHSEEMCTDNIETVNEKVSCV
U2OS cAMP counter – counter-screen for MC4R antagonists: nonselective cAMP signaling inhibitors; shares compounds with MC4R antagonist; parental U2OS, forskolin cAMP, LANCE TR-FRET; inhibition, % at 6.5 µM; actives 26% (n = 1,600); AID 602193;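 active = mean inhibition over triplicates above the low-control well mean plus 3 SD, set per campaign, cut at about 13% in these data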;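 note: signal is single emission at 671 nm which falls as cellular cAMP rises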
MC4R antag conf – human MC4R cAMP antagonism confirmation; inhibition, % at 6.5 µM; MC4R-expressing cells, MTII-stimulated cAMP, TR-FRET; shares compounds with MC4R antagonist; actives 27% (n = 1,600); in the data active = inhibition above about 29%
Large screens that a line does not name were inactive (follow-up assays come after a bar, where shown). Rows were chosen to be rich in hits. Some 2.8% of all compounds tested hit in one or more screens of this group.

O=C(CNc1cccc(Br)c1)Nc1ccc(S(=O)(=O)N2CCCCC2)cc1	none
CC1=C(SCc2ccccc2)C(=O)c2ccccc2C1=O	none
CC(C)NC(=O)C1(C)CSCC(=O)N1CCOc1ccccc1 (stereo not given)	none (no result: MC4R antagonist, MC4R ag barr)
O=C(Cn1cc(C(F)(F)F)cc(Cl)c1=O)NCc1ccc(Cl)cc1Cl	none
Cc1ccc(C)c(S(=O)(=O)NCC(=O)OCC(=O)Nc2sccc2C(N)=O)c1	MC4R antagonist 49 | U2OS cAMP counter 13 | MC4R antag conf 33
N#Cc1c(-c2cccs2)nc(SCc2ccc(Cl)cc2)[nH]c1=O	MC4R antagonist 58 | U2OS cAMP counter 43 | MC4R antag conf 80
COc1cc(C(=O)N2CCCC(C)(C(=O)NS(=O)(=O)C3CC3)C2)cc(OC)c1OC (stereo not given)	none
CCCCCC(=O)N1C[C@@H](n2cc(-c3ccc(F)cc3)nn2)[C@H](O)C[C@@H]1c1ccc(Cl)cc1	none
O=C(NCc1ccco1)c1cc(S(=O)(=O)N2CCCC2)ccc1Cl	none
O=C(O)c1cnn(-c2nc(-c3cccc([N+](=O)[O-])c3)cs2)c1C(F)(F)F	MC4R antagonist 33 | U2OS cAMP counter inactive | MC4R antag conf inactive
S=C(NN=C(C1CC1)C1CC1)Nc1ccccc1	none
Cc1ccccc1OCCC(=O)OCC(=O)Nc1cc(S(=O)(=O)N2CCOCC2)ccc1Cl	MC4R antagonist 35 | U2OS cAMP counter inactive | MC4R antag conf inactive
CN1CCN(CCCNC(=O)c2ccc(/C=C3\Sc4ccccc4N(Cc4ccc(F)cc4)C3=O)cc2)CC1	none
O=C(O)c1cnn(-c2nc(-c3ccc(Cl)c(Cl)c3)cs2)c1C(F)(F)F	MC4R antagonist 52 | U2OS cAMP counter inactive | MC4R antag conf inactive
CCN(CC)CCCNC(=O)CCC(=O)Nc1ccc2nc(N3CCC(C)CC3)cc(C)c2c1	MC4R antagonist 37.0 | U2OS cAMP counter inactive | MC4R antag conf inactive
Cc1c(Cc2ccccc2)sc(NC(=O)C(C)(C)C)c1C(N)=O	none
C=CC[C@@H](CC(=O)N(CCO)Cc1ccccc1)C(=O)N[C@H](COC(=O)[C@@H](CC=C)Cc1ccc(F)cc1)Cc1c[nH]c2ccccc12	MC4R antagonist 29.1 | U2OS cAMP counter inactive | MC4R antag conf inactive
Cc1cc(C)cc(C(=O)NCC(=O)OCC(=O)NCc2ccco2)c1	MC4R antagonist 39 | U2OS cAMP counter inactive | MC4R antag conf inactive
C[C@H](O)C#Cc1ccc2c(c1)O[C@@H](CN(C)Cc1ccc(-c3ccccc3)cc1)[C@H](C)CN([C@@H](C)CO)S2(=O)=O	MC4R antagonist 39 | U2OS cAMP counter inactive | MC4R antag conf 29
O=C(Cn1ncc2c1-c1ccccc1OC2)N1CCc2ccccc21	none
O=c1c2ccccc2sn1-c1ccc(S(=O)(=O)N2CCCCC2)cc1	none
CC(c1ccco1)N(C(=O)c1ccccc1NS(=O)(=O)c1cccc([N+](=O)[O-])c1)c1ccccn1 (stereo not given)	MC4R antagonist 30 | U2OS cAMP counter inactive | MC4R antag conf inactive
O=C(C(=O)N(Cc1ccccc1)Cc1ccccc1)c1c(-c2ccccc2)[nH]c2ccccc12	MC4R antagonist 50 | U2OS cAMP counter inactive | MC4R antag conf inactive
Cc1ccc(-c2nc(C=Nc3ccccc3)c(O)o2)cc1	none
Cc1cccc(OC(=O)c2sc(Cl)nc2C)c1	MC4R antagonist 32 | U2OS cAMP counter 14 | MC4R antag conf 32
OCCNc1cnc2ccccc2n1	none
Nc1nc(Cl)c(C=O)c(N2CCCCC2)n1	MC4R antagonist 37 | U2OS cAMP counter 20 | MC4R antag conf inactive
CN1CCn2cnc(C(=O)Nc3ccc(Cl)cc3)c2C1=O	none
COC(=O)[C@H](Cc1ccccc1)NC(=O)NCCc1ccc(F)cc1	MC4R antagonist 28.9 | U2OS cAMP counter 32.1 | MC4R antag conf 34.6
O=c1c2c(-c3cccs3)csc2[nH]c(=S)n1-c1ccccc1	MC4R antagonist 31 | U2OS cAMP counter 18 | MC4R antag conf 33
